hERG rescue: hERG rescue from dofetilide block, primary screen, cell-based, CHO-hERG, FluxOR thallium flux, dofetilide IC70; activation (rescue from dofetilide block), less the hit threshold, % at 10 µM; dofetilide IC70 present; 0.51% of 310,000 active; AID 1511, 2009;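 active means activation above the mean of controls blocked by dofetilide plus 5 SD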;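 further: thallium influx through hERG after potassium depolarization seen as dye fluorescence rise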
Target sequence (Q12809 whole entry, looked up): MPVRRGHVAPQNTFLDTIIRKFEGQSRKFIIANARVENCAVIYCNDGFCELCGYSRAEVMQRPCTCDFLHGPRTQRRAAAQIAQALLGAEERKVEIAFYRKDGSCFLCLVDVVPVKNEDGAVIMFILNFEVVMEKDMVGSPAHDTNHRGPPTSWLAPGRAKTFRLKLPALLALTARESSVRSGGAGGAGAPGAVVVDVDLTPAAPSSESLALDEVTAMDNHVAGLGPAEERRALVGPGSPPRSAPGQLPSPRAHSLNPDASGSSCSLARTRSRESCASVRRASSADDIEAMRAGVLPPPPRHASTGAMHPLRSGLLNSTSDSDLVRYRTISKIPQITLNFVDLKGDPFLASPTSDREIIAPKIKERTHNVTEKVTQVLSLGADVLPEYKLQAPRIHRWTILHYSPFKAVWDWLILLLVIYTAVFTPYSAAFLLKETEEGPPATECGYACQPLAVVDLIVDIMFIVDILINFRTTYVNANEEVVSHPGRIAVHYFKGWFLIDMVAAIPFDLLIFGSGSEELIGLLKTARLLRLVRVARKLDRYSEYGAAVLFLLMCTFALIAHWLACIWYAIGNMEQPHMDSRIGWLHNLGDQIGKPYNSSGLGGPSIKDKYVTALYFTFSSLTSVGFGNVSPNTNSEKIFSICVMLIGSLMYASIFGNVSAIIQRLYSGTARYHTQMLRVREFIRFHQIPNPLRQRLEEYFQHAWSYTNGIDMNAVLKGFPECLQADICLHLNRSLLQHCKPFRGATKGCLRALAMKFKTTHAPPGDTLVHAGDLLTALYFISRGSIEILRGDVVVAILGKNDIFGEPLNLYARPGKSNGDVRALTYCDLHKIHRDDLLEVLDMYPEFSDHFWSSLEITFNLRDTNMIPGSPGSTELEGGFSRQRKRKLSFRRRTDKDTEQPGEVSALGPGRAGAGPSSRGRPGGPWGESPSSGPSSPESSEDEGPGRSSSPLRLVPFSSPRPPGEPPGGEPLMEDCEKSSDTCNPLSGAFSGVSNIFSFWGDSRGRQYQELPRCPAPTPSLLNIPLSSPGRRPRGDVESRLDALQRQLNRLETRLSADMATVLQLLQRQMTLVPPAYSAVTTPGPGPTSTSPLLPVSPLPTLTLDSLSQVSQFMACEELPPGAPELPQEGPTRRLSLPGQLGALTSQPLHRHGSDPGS
KCC2 mod: KCC2 cotransporter modulators, thallium flux, primary screen, cell-based, HEK293 KCC2, FluoZin-2 fluorescence, MLSMR | B-score of Tl+ flux slope (higher = more flux/activation; lower = inhibition) at 10 µM | 2.2% of 190,000 active | KCC2 cells, thallium flux FluoZin-2 fluorescence | Solute carrier family 12 member 5 (Homo sapiens), Q9H2X9;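 active means thallium flux slope and its plate-corrected score both differing from the plate sample mean at a set confidence after two filtering rounds, in either direction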;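 further: slope of fluorescence scaled to starting intensity during 10 to 20 s after thallium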
KCNK3 inh: human KCNK3 channel inhibitors, primary screen, CHO cells, FluxOR thallium flux, B-score; 0.84% of 340,000 active; AID 602410, 2012; Potassium channel subfamily K member 3 (Homo sapiens), O14649; FluxOR fluorescence; stronger effect = lower value; B-score at 10 µM;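 active means B-score under library mean minus 4 SD, starting fluorescence ratio at most library mean plus 5 SD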;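 further: more negative B-score means stronger inhibition of thallium flux through KCNK3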
KCNQ1 pot: potentiators or activators of KCNQ1 channel, primary screen, cell-based, thallium flux, high-throughput; B-score at 10 µM; 0.35% of 310,000 active; AID 2648, 2010; Potassium voltage-gated channel subfamily KQT member 1 (Homo sapiens), P51787; CHO-K1 KCNQ1, thallium flux FluxOR fluorescence; stronger effect = higher value;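 active means fluorescence ratio B-score, a plate-corrected score, at least three library SD, with initial intensity B-score within 5 SD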
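assay system = CHO-K1 cells stably expressing KCNQ1 | medium = assay buffer, equal DMSO in all wells | timing = 37 °C overnight plating, 90-min dark dye load, 20-min compound pretreatment | measured by = kinetic FluxOR thallium fluorescence, 10-s 1-Hz baseline, 110-s post-stimulus read | measure = fluorescence change relative to baseline, converted to B score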
KCNK9 inh: KCNK9 potassium channel inhibitors, primary screen, HEK293 cells, thallium flux; 1.2% of 310,000 active; Potassium channel subfamily K member 9 (Homo sapiens), Q9NPC2; FluxOR thallium flux fluorescence; stronger effect = lower value; AID 488922, 2010; B-score at 10 µM;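 active means ratio B-score over 3 SD below the library mean, with starting fluorescence within 5 SD of its mean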;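 further: negative B-score means less thallium flux so channel inhibition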
KCNQ1 block: inhibitors of human KCNQ1 channel, primary screen, cell-based, thallium flux, high-throughput. B-score at 10 µM. 1.3% of 310,000 active. AID 2642, 2010. CHO-K1 KCNQ1, FluxOR thallium flux fluorescence; stronger effect = higher value;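 active means compounds whose thallium flux B-score, printed positive for inhibition, exceeds three library SD while starting fluorescence stays within three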;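 further: channel opened by potassium depolarization with thallium stimulus after 20 min compound exposure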
KCC2 sec1: KCC2 modulators in sodium-free buffer, confirmation, cell-based, HEK293 KCC2, thallium flux, secondary assay | FluoZin2 fluorescence; stronger effect = higher value | normalised thallium flux (F/F0 slope) at 10 µM | shares compounds with KCC2 mod | 15% of 3,700 active;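 active means thallium flux slope above the same plate's solvent-only control mean plus 3 SD; inconclusive means the two replicate wells disagree; inactive means no significant difference from solvent-only control wells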
KCC2 bumet counter: thallium flux persisting under bumetanide in KCC2 cells, confirmation, counter-screen for KCC2 modulator project, cell-based, HEK293 KCC2, FluoZin2, secondary assay 3. HEK293-KCC2 + bumetanide/ouabain; stronger effect = higher value. AID 1714, 2009. shares compounds with KCC2 mod. normalized thallium flux at 10 µM. 49% of 3,700 active;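 active means thallium entry rate above the same plate's blocked-transporter control wells by more than 3 SD; inconclusive means the two repeat wells disagree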;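 further: raw slope of fluorescence over initial fluorescence between 10 and 20 s after thallium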
KCC2 sec2: KCC2 modulators without ouabain present, confirmation, cell-based, HEK293 KCC2, thallium flux, FluoZin2, secondary assay 2. AID 1715, 2009. 23% of 3,700 active. thallium flux FluoZin2 fluorescence; actives lie on both sides; F/F0 rise rate, 10–20 s post-thallium. shares compounds with KCC2 mod. normalized thallium flux at 10 µM;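 active means thallium flux slope more than 3 SD above or below the plate's solvent-only control mean, mostly below; inconclusive means the two repeat wells disagreed; inactive means no significant shift from solvent-only controls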;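 further: raw slope with 0.1% DMSO as baseline and bumetanide as block control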
HEK293 Tl flux: thallium flux modulation in parental HEK cells, confirmation, counter-screen for KCC2 modulator project, cell-based, counterscreen 1 | shares compounds with KCC2 mod | HEK293 parental cells, thallium flux FluoZin2, ouabain; baseline-ratio fluorescence slope, 10–20 s after thallium | thallium flux rate (normalised fluorescence) at 10 µM | 46% of 3,700 active | AID 1716, 2009;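 active means thallium flux rate significantly above the same plate's solvent-only control wells, beyond their mean plus 3 SD; inconclusive means the two replicate wells gave conflicting results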
KCC2 ouabain: KCC2 inhibitors and activators, ouabain retest, confirmation, HEK-KCC2 cells; shares compounds with KCC2 mod; HEK293-KCC2, thallium flux FluoZin2 fluorescence; bidirectional: low = inhibitor, high = activator; raw Tl+ flux slope (below DMSO = inhibition, above = activation) at 10 µM; 48% of 3,700 active;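 active means thallium flux slope beyond 3 SD from same-plate DMSO control mean in most replicates, usually higher, sometimes lower; inconclusive means repeat tests gave conflicting results; inactive means no significant difference from controls in most replicates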;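 further: slope of initial-normalized fluorescence between seconds 10 and 20 after thallium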
HEK293 Tl flux2: native HEK Tl+ uptake effects, second counter-screen – HEK cells, counterscreen 2, counter-screen for KCC2 modulator project, confirmation; shares compounds with KCC2 mod; HEK293 parental, thallium flux FluoZin-2 fluorescence slope; thallium flux slope at 10 µM; 33% of 3,700 active;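 active means thallium flux slope above the same plate's solvent-control mean plus 3 SD in both duplicate wells; inconclusive means duplicate wells that disagreed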;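 further: run without ouabain in cells lacking the KCC2 cotransporter; slope of fluorescence scaled to its starting value between 10 and 20 s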
The depositor's hits bear a star; i = inactive; ? = inconclusive; · = not tested or not shown; ! = not active in a repeat. This is a sample that favours compounds with a hit; in the whole collection about 4.1% have one here.

SMILES	hERG rescue	KCC2 mod	KCNK3 inh	KCNQ1 pot	KCNK9 inh	KCNQ1 block	KCC2 sec1	KCC2 bumet counter	KCC2 sec2	HEK293 Tl flux	KCC2 ouabain	HEK293 Tl flux2
Cc1ccc2c(c1)C(c1ccc(F)cc1)N(C(=O)c1ccccc1Br)CC(=O)N2 (stereo not drawn)	-15	·	i	i	i	i	·	·	·	·	·	·
O=[N+]([O-])c1ccc(N=Nc2ccc(O)c3ccccc23)cc1	·	·	i	·	·	·	·	·	·	·	·	·
COc1ccc(-c2cc(=Nc3ccc(C)cc3)c3ccccc3o2)cc1	-9	·	i	i	i	i	·	·	·	·	·	·
CCCCc1c(C)nc2cc(-c3ccco3)[nH]n2c1=O	-7	4.5*	i	i	i	i	0.0073	0.014*	0.032	0.013*	?	0.015*
CC(=O)c1cccc(NC(=S)NC(=O)c2ccc(C)cc2)c1	-5	7.2*	i	i	i	i	0.0059	0.013*	0.029	0.011*	?	0.012*
CC(/C=C/c1ccccc1F)=N\NC(=O)c1cccc(F)c1	-18	·	i	i	i	i	0.0058	0.046*	0.042*	0.026*	0.041*	0.028*
Cc1cccc(NC2=NC(=S)N(CC#N)C23CCCCC3)c1	-3	2.1	i	i	i	i	·	·	·	·	·	·
Cc1cccc(OCC(=O)Nc2cccc(C(=O)Nc3ccccc3C(=O)O)c2)c1	-28	-4.8	i	i	i	i	·	·	·	·	·	·
CC1Cc2ccccc2N1Cc1nc2scc(-c3cccs3)c2c(=O)[nH]1 (stereo not drawn)	-7	3.9*	i	i	i	i	0.0079	0.0094*	0.029	0.0072	0.021	0.0093
CC(Sc1nc2cc([N+](=O)[O-])ccc2n1-c1ccc(F)cc1)C(=O)NCc1ccc2c(c1)OCO2 (stereo not drawn)	-13	10*	i	i	i	i	0.0092	0.015*	0.034	0.013*	0.027	0.012*
COc1ccc(CCNC(=O)C2CCN(S(C)(=O)=O)CC2)cc1	-3	-3.4*	i	i	i	i	0.0075	0.004	0.027	0.0074	0.019	0.0095
CC1=CC(C)(C)n2c(O)c(N=NC(N)=S)c3c(C)ccc1c32	1	3.8*	i	i	i	i	0.011	0.012*	0.035	0.016*	0.023	?
O=c1c2ccccc2[nH]c(=S)n1Cc1ccccc1Cl	-2	·	i	i	i	i	·	·	·	·	·	·
CCOC(=O)Cc1cc(=O)n2[nH]c(-c3ccccc3)c(-c3ccccc3)c2n1	-1	6*	i	i	i	i	0.0056	0.018*	0.031	0.014*	?	0.014*
O=C1CCN(C(=O)c2ccc(Cl)cc2)N1	-7	-3.3*	i	i	i	i	0.01	0.006	0.032	0.0081	0.019	0.011
C=CCNC(=O)c1c(CSc2ccccc2)noc1C(=O)NCc1ccccc1	·	-1.1	i	·	·	·	·	·	·	·	·	·
N#CCSc1nnc(COc2cccc3ccccc23)n1-c1ccccc1	-15	·	i	i	i	i	·	·	·	·	·	·
O=C(NC(=S)Nc1cccc2ncccc12)c1ccccc1	-5	4.5*	i	i	i	i	0.0059	0.01*	0.03	0.011*	0.021	?
Cc1ccc(-n2cc(-c3ccccc3)c3c(N4CCN(C)CC4)ncnc32)cc1	-18	-0.17	i	i	i	i	·	·	·	·	·	·
O=C(NC(=S)Nc1ccc(Br)cn1)c1cccnc1	-11	2.6	i	i	i	i	·	·	·	·	·	·
O=C(Nc1ccccc1F)c1ccc2snnc2c1	-8	·	i	i	i	i	·	·	·	·	·	·
O=C(NNC(=O)c1csc(-c2cnccc2C(F)(F)F)n1)c1ccc(C(F)(F)F)cc1	-4	5.9*	i	i	i	i	?	0.041*	0.028	0.013*	?	?
Cc1ccc(-n2c(-c3cccc(C)c3)n[nH]c2=S)cc1	-4	5.8*	i	i	i	i	0.018	0.02*	0.031	0.014*	0.021*	0.017*
CN(Cc1ccccc1)C(=O)CSc1nc2cc(C(=O)N3CCC(C(N)=O)CC3)ccc2c(=O)n1-c1ccccc1	-7	-0.1	·	i	i	i	·	·	·	·	·	·
COc1ccc2c(c1)O[C@@H](c1cccc(C(F)(F)F)c1)[C@H](OC(=O)NCCc1ccc(OC)c(OC)c1)C2=O	8.4*	38*	·	8*	i	i	0.0067	0.028*	?	0.029*	0.037*	0.022*
Cc1onc(-c2c(Cl)cccc2Cl)c1C(=O)NC(=S)N1CCOCC1	-6	8.6*	i	i	i	i	0.011*	0.019*	0.029	0.012*	?	0.0099
CCc1ccc(N2CC34C=CC(O3)C(C(=O)OC)C4C2=O)cc1 (stereo not drawn)	-4	-0.018	i	i	i	i	·	·	·	·	·	·
COc1ccc2nc(N=Nc3c(O)ccc4ccccc34)sc2c1	17*	14*	·	15*	i	i	0.013*	0.05*	0.036	0.025*	0.034*	0.016*

Bioassay records: PubChem BioAssay, several laboratories
